Like-named read-outs stand apart in the source and are kept apart here.
Assays:
[1] = in vivo; format: in vivo, A/J mice
[2] = format: physicochemical, mice; conditions: for Accuracy (RE, %) 25°C for 6 h / Accuracy (RE, %) Frozen for 30 days: stability in mice plasma/blood QC sample; for Accuracy (RE, %) Frozen for 30 days: −80°C; for Accuracy (RE, %) 4°C for 24 h: stability, extracted QC sample in auto-sampler
Summary of the method: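 Blank mouse blood spiked with analytes and vitamin C, then extracted with methanol containing daidzein internal standard (0.5 μM) by 1 min vortex. Spun at 20,000 × g for 15 min and dried under air. Three replicates per QC level were held unextracted at 25°C for 6 h, at −80°C for 30 days, or extracted in the 4°C autosampler for 24 h. Analysed by UPLC-MS/MS (C18, formic acid/acetonitrile, positive MRM); accuracy as RE.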

[3] = male, A/J, mouse, whole blood, po, 500 mg/kg

Compound: CC(C)=CCC[C@](C)(O[C@@H]1O[C@H](CO)[C@@H](O)[C@H](O)[C@H]1O)[C@H]1CC[C@]2(C)[C@@H]1[C@H](O)C[C@@H]1[C@@]3(C)CC[C@H](O)C(C)(C)[C@@H]3[C@@H](O[C@@H]3O[C@H](CO)[C@@H](O)[C@H](O)[C@H]3O[C@@H]3O[C@@H](C)[C@H](O)[C@@H](O)[C@H]3O)C[C@]12C [Re, ginsenoside Re]
- AUC(0-inf) [1, 3]: 0.045 ± 0.0289 µM·h
- AUC(0-t) [1, 3]: 0.0423 ± 0.0265 µM·h
- Cmax [1, 3]: 50.2 ± 40.1 nM
- Tmax [1, 3]: 0.25 h
- half-life [1, 3]: 2.72 ± 2.15 h
- detected in the blood ([1]; mice, oral XCHT extract 0.5 g/kg): detected
- Accuracy (RE, %) 25°C for 6 h ([2]; spiked concentration 3.9): 10.1%
- Accuracy (RE, %) 25°C for 6 h ([2]; spiked concentration 62.5): 8.8%
- Accuracy (RE, %) 25°C for 6 h ([2]; spiked concentration 500): −0.3%
- Accuracy (RE, %) Frozen for 30 days ([2]; spiked concentration 3.9): 10.4%
- Accuracy (RE, %) Frozen for 30 days ([2]; spiked concentration 62.5): 9.7%
- Accuracy (RE, %) Frozen for 30 days ([2]; spiked concentration 500): 8.9%
- Accuracy (RE, %) 4°C for 24 h ([2]; spiked concentration 3.9): −5.4%
- Accuracy (RE, %) 4°C for 24 h ([2]; spiked concentration 62.5): 13.76%
- Accuracy (RE, %) 4°C for 24 h ([2]; spiked concentration 500): 9.7%
